# Mdm2-MdmX inh = inhibitors of human Mdm2-MdmX association, primary screen, cell-based, luminescence, split luciferase, SaOS-2, uHTS | 330,000 compounds, 3% hits | inhibition, % at 8 µM | SaOS-2 split-luciferase Mdm2/MdmX complementation | AID 485346, 2010 | Protein Mdm4 (Homo sapiens) + E3 ubiquitin-protein ligase Mdm2 (Homo sapiens), …;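 active = inhibition of at least 50% at 8 µM in the primary screen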
# Jurkat NFkB inh = inhibitors of induced NF-kB luciferase reporter, primary screen, TCR NF-kB activation inhibitor project, cell-based, luminescence, uHTS; Jurkat, PMA/ionomycin-induced NF-kB luciferase reporter; inhibition, % at 4 µM; 330,000 compounds, 0.53% hits; AID 435003, 2010; in the data active = inhibition above about 50%
# VIM-2 inh = VIM-2 metallo-beta-lactamase inhibitors, primary screen, biochemical, epi-absorbance readout, Pseudomonas aeruginosa enzyme | purified VIM-2, nitrocefin hydrolysis, epi-absorbance fluorescence | inhibition, % at 5.6 µM | 290,000 compounds, 0.89% hits | AID 1527, 2009;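 active = inhibition above the mean of all tested compounds plus 3 SD, cutoff set per screening run, cut at about 7.5% in these data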;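 note: red hydrolysis product quenches plate fluorescence so inhibitors raise well fluorescence; 0% = enzyme with DMSO and 100% = DMSO without enzyme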
# 697 NFkB inh = inhibitors of PMA/ionomycin-induced NF-kB reporter, 697 cells, primary screen, B-cell NF-kB inhibitor project, cell-based, luminescence, uHTS. 697 B-cell NF-kB luciferase reporter, 16 h. inhibition, % at 4 µM. 330,000 compounds, 0.33% hits. AID 435022, 2010; in the data active = inhibition above about 35%
# aSyn 5UTR inh = MLPCN primary screen, SNCA 5' untranslated region | inhibition, % (tested at 7.5 µM) | 300,000 compounds, 0.82% hits | AID 1813, 2009 | alpha-synuclein 5'UTR reporter, inhibitor activity; in the data active = inhibition above about 60%;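 note: H4 neuroglioblastoma cells stably carrying SNCA 5'UTR luciferase fusion; 0% = DMSO wells and 100% = positive control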
# IMP-1 inhibitor = IMP-1 metallo-beta-lactamase inhibitors, primary screen, biochemical, epi-absorbance readout, Pseudomonas aeruginosa enzyme. purified IMP-1, nitrocefin hydrolysis, epi-absorbance fluorescence. inhibition, % at 5.6 µM. 290,000 compounds, 0.45% hits. AID 1556, 2009;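 active = inhibition above the mean plus 3 SD of all compounds in the same screening run, cut at about 4.5% in these data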;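 note: 0% = IMP-1 with DMSO and 100% = DMSO wells lacking enzyme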
#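 Material – recombinant IMP-1 enzyme, purified · Amount – IMP-1 0.2 nM before substrate addition · Medium – HEPES buffer pH 7.1 with ZnSO4 and Brij 35 · Timing – 25 °C, 15 min preincubation, 25 min reaction · Measured by – plate fluorescence quenching by hydrolysis product, ex 480/em 530 nm · Read-out – percent enzyme inhibition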
# Numbers without * were called inactive; . = not tested or not shown. Rows were chosen to be rich in hits. Some 4.7% of all compounds tested hit in one or more screens of this group.
SMILES,Mdm2-MdmX inh,Jurkat NFkB inh,VIM-2 inh,697 NFkB inh,aSyn 5UTR inh,IMP-1 inhibitor
CC(CC1C(C#N)=C(N)SC(N)=C1C#N)c1ccccc1 (stereo unspecified),13,10,-2,-11,.,5.1*
COc1cc(OC)c(C(=O)O/N=C(\N)c2ccccn2)cc1OC,46,-8,-1,-9,-34,-1
Cc1cc(N/N=C/c2ccc(O)cc2O)nc(-n2nc(C)cc2C)n1,.,.,-2,.,72*,-3
Cc1nc(-c2ccc([N+](=O)[O-])cc2)nc2[nH]ccc(=O)c12,-46,-132,9.7*,-177,-202,0
CCCS(=O)(=O)c1ccc(COC(=O)Cc2ccc([N+](=O)[O-])cc2)cc1,0,-21,1,-2,6,0
CCOC(=O)c1c(C)n(C)c2ccc(OCC(O)CN3CCCCCC3)cc12 (stereo unspecified),-14,-5,7,-19,3,-1
N=C1/C(=C\c2ccc(-c3ccc(C(=O)O)cc3)o2)C(=O)N=C2SC=C(c3ccccc3)N12,.,.,1,.,-29,11*
O=C(O)C(Cc1ccc(Cl)cc1)Sc1nc2ccccc2[nH]1 (stereo unspecified),10,-1,-2,9,4,-5
CCC(=O)NC(c1ccc(C)cc1)c1cc([N+](=O)[O-])c2cccnc2c1O (stereo unspecified),.,.,-4,.,64*,-5
Cc1cccc(N2C(=O)c3cccc4c(N(C)CCO)ccc(c34)C2=O)c1,7,12,4,-24,-6,5.1*
O=C(CC(C(=O)N1CCc2ccccc21)n1ccnc1)N1CCc2ccccc2C1 (stereo unspecified),25,1,-2,7,-30,-3
O=C(N/N=C/c1ccc([N+](=O)[O-])o1)c1cc2ccccc2o1,15,22,-2,16,66*,-4
O=C1N[C@@H](Cc2c[nH]c3ccccc23)COC(=O)[C@H](Cc2ccc(F)cc2)C/C=C\C[C@@H]1CC(=O)N(CCO)Cc1ccccc1,41,-3,.,14,.,.
CCCc1nc2sc(C(=O)OCC)c(N)c2c2c1COC(C)(C)C2,-11,-27,-1,2,2,6.2*
Cc1ccc(-n2c(C)cc(C(=O)COc3cccnc3[N+](=O)[O-])c2C)cc1,43,37,-4,-11,64*,-3
COCCN(C(=O)c1csnn1)C(C(=O)NC1CCCC1)c1ccccc1F (stereo unspecified),12,7,0,16,-19,-2
O=C1SC(c2ccccc2)=C/C1=C\N1CCCCC1,34,-4,2,-8,-49,4.8*
CCc1nc2sc3c(c2c(=S)[nH]1)CC(C)(C)OC3,3,-19,2,1,-15,-2
S=C(Nc1cccnc1)Nc1cccc2cnccc12,15,26,5,5,66*,-3
Cc1cc(N2CCN(c3ccccc3)CC2)n2c(n1)nc1ccccc12,-19,14,11*,-21,-2,-4
CCC(=O)Nc1nc2ccccc2n1Cc1ccc(Cl)cc1,32,3,1,-3,72*,-2
CCCN(C(=O)CSc1ccccc1C(=O)O)C1CCS(=O)(=O)C1 (stereo unspecified),-14,-17,.,0,.,.
Cc1cc(C)nc(-n2nc(C)c(C3(O)C(=O)Nc4ccccc43)c2N)n1 (stereo unspecified),21,11,0,6,-34,-2
COc1ccccc1NC(=O)CSc1n[nH]c(-c2ccccn2)n1,30,12,-4,22,0,-2
O=C(CCc1nnc(-c2ccc(-c3ccccc3)cc2)o1)NCCc1ccccn1,-17,14,-4,16,90*,-1
O=C(Nc1ccc(O)c2c(=O)cc(-c3ccccc3Cl)oc12)c1ccccc1Cl,-4,-1,-2,6,-24,-2
O=C1CCC(C(=O)Nc2cccc(S(=O)(=O)Nc3ccccc3F)c2)=NN1,7,-6,.,-6,.,.
O=C(Nc1nc2ccccc2[nH]1)c1cccc([N+](=O)[O-])c1,-53,-73,-5,-101,-250,-2
COc1ccc(C(=O)COC(=O)CCN2C(=O)C3C4C=CC(C5CC45)C3C2=O)cc1 (stereo unspecified),3,15,0,13,12,-1

# Source: PubChem BioAssay (several laboratories)
